For assay [1], the target named is T1, Mu-type opioid receptor (Homo sapiens, UniProt P35372). Kind of assay: Displacement of [3H]DAMGO from human recombinant mu opioid receptor expressed in CHO cells after 2 hrs by liquid scintillation counting. It counts as cell-based.
Assay [2] concerns the target T2, Kappa-type opioid receptor (Homo sapiens, UniProt P41145). Kind of assay: Displacement of [3H]U69,593 from human recombinant kappa opioid receptor expressed in CHO cells after 2 hrs by liquid scintillation counting. The class given is cell-based. The method, boiled down:
(§1)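 Membranes from stably transfected hDOR-CHO or hKOR-CHO cells, washed in ice-cold 10 mM Tris-HCl pH 7.4. Binding in 50 mM Tris-HCl pH 7.4 with protease inhibitors, about 30 µg protein per tube. Radioligand about 2 nM against 10 drug concentrations, triplicate, 2 h at 25 °C, GF/B filtration.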

For assay [3], the target named is Delta-type opioid receptor (Homo sapiens, UniProt P41143). Nature of the assay: Displacement of [3H]DADLE from human recombinant delta opioid receptor expressed in recombinant hDOR-CHO cells after 2 hrs by liquid scintillation counting. It counts as cell-based. The method, boiled down: as §1
Assay [4] addresses T1, Mu-type opioid receptor. Kind of assay: Ratio of morphine Ki to compound Ki for human mu opioid receptor.
Assay [5] is filed under the species Homo sapiens. Nature of the assay: Selectivity ratio Ki for human delta opioid receptor to Ki for human mu opioid receptor. The method, boiled down: (§2)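 Ki values from radioligand displacement on membranes of stably transfected human receptor CHO cells. […] Incubation 2 h at 25 °C, triplicate, filtration. Ki from pooled logistic IC50 by Cheng-Prusoff; ratio taken against the MOR Ki.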

For assay [6], the species on record is Homo sapiens. Nature of the assay: Selectivity ratio Ki for human kappa opioid receptor to Ki for human mu opioid receptor. The method, boiled down: as §2
For assay [7], the target named is T1, Mu-type opioid receptor. Kind of assay: Ratio of naloxone Ke to compound Ke for human mu opioid receptor.
Assay [8] has as its target T2, Kappa-type opioid receptor. To be noted: CHO.

A value given as a limit tells only on which side of the number the result lay.

We go through four molecules from ChEMBL document CHEMBL1811836, “Probes for narcotic receptor mediated phenomena. Part 42: synthesis and in vitro pharmacological characterization of the N-methyl and N-phenethyl analogues of the racemic ortho-c and para-c oxide-bridged phenylmorphans” (Bioorg Med Chem, 2011).

Sequence of Delta-type opioid receptor (P41143 whole entry): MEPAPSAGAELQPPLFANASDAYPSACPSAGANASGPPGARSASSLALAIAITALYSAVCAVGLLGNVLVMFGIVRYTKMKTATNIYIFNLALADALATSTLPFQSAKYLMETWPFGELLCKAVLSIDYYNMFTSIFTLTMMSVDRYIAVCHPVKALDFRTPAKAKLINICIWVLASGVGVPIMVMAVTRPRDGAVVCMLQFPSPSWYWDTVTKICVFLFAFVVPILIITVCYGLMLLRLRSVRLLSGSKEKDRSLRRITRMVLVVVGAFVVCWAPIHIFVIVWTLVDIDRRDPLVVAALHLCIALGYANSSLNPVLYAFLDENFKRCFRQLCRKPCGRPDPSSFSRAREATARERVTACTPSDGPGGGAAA
T1 sequence (P35372 whole entry): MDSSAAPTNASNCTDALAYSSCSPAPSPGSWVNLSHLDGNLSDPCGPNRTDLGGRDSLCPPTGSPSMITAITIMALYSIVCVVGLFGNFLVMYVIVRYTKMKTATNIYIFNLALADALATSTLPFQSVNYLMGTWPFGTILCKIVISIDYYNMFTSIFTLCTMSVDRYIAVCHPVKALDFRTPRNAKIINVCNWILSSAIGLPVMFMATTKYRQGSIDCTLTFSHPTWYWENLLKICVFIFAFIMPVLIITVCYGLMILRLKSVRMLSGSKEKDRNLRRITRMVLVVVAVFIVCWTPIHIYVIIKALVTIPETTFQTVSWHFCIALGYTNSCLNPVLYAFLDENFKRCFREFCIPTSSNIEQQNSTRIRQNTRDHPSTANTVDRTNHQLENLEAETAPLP
T2 sequence (P41145 whole entry): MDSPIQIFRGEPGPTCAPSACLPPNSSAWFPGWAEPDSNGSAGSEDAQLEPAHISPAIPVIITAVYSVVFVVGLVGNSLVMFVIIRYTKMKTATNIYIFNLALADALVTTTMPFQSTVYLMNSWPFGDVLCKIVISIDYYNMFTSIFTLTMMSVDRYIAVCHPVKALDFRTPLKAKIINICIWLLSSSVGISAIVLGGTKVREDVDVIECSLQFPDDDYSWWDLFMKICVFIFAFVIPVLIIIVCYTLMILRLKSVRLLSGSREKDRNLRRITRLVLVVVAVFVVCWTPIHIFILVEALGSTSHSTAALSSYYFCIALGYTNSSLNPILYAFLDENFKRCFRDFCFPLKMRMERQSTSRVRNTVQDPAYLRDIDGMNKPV

In general, Ki refers to a dissociation constant, usually derived from enzyme kinetics or from competition with a known ligand. With `CN1C[C@H]2Oc3c(O)cccc3[C@@]23CCC[C@@H]1C3` (relative stereo), the Ki in assay [1] was 619 nM; in assay [2] it was over 40000 nM; in assay [3], over 5200 nM.
In the case of `CN1C[C@H]2Oc3ccc(O)cc3[C@@]23CCC[C@@H]1C3` (relative stereo), the Ki in assay [1] is 1500 nM; in assay [2], 1080 nM; in assay [3], over 5200 nM.
Take `Oc1ccc2c(c1)[C@]13CCC[C@H](C1)N(CCc1ccccc1)C[C@H]3O2` (relative stereo): the values for the inhibition constant Ki in assay [1], in assay [2] and in assay [3] were 67 nM, 1230 nM and 1250 nM, respectively.
On to `Oc1cccc2c1O[C@@H]1CN(CCc3ccccc3)[C@@H]3CCC[C@]21C3` (relative stereo), for which the figures for the Ratio Ki in assay [4], in assay [5] and in assay [6] were 2, 1200 and 50, respectively. Besides, the Ki in assay [1] is 1.1 nM; in assay [2], 51 nM; in assay [3] it was 1230 nM. In addition, the Ratio Ke in assay [7] was determined as 3. Besides, in assay [8], the Ke amounted to 1.79 nM.
